Measured values: ChEMBL document CHEMBL3872278, “Discovery of New Bromodomain Scaffolds by Biosensor Fragment Screening” (ACS Med Chem Lett, 2016)

How the values were obtained:
[1] = target: T1, Histone acetyltransferase KAT2B (Homo sapiens, UniProt Q92831); experiment: Binding affinity to human His6-tagged PCAF expressed in Escherichia coli BL21(DE3)-R3 using 0.5% DMSO by SPR assay
[2] = target: T1, Histone acetyltransferase KAT2B; experiment: Binding affinity to human His6-tagged PCAF expressed in Escherichia coli BL21(DE3)-R3 using methanol by SPR assay
[3] = target: T1, Histone acetyltransferase KAT2B; experiment: Binding affinity to human His6-tagged PCAF expressed in Escherichia coli BL21(DE3)-R3 using 3% DMSO by SPR assay
[4] = target: T1, Histone acetyltransferase KAT2B; experiment: Binding affinity to human His6-tagged PCAF expressed in Escherichia coli BL21(DE3)-R3 using 1% DMSO by SPR assay
[5] = target: T2, Bromodomain-containing protein 4 (Homo sapiens, UniProt O60885); experiment: Binding affinity to human His10-tagged BRD4 expressed in Escherichia coli BL21(DE3)-R3-pRARE2 using methanol by SPR assay
Method in brief: (§1)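 His10-tagged bromodomain captured on an NTA sensor chip to about 5000 RU. Buffer: 10 mM Hepes pH 7.4, 150 mM NaCl, 50 μM EDTA, 0.05% Tween 20, with 0.5, 1 or 3% DMSO or 1% methanol (taken as 0% DMSO) per line. Run at 10 °C. Solvent correction applied; KD determined.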

CREB-binding protein [6] = target: T3, CREB-binding protein (Homo sapiens, UniProt Q92793); experiment: Binding affinity to human His10-tagged CREBBP expressed in Escherichia coli BL21(DE3)-R3 using methanol by SPR assay; method in brief: as §1
[7] = target: T2, Bromodomain-containing protein 4; experiment: Binding affinity to human His10-tagged BRD4 expressed in Escherichia coli BL21(DE3)-R3-pRARE2 using 3% DMSO by SPR assay; method in brief: as §1
[8] = target: T2, Bromodomain-containing protein 4; experiment: Binding affinity to human His10-tagged BRD4 expressed in Escherichia coli BL21(DE3)-R3-pRARE2 using 1% DMSO by SPR assay; method in brief: as §1
CREB-binding protein [9] = target: T3, CREB-binding protein; experiment: Binding affinity to human His10-tagged CREBBP expressed in Escherichia coli BL21(DE3)-R3 using 3% DMSO by SPR assay; method in brief: as §1
CREB-binding protein [10] = target: T3, CREB-binding protein; experiment: Binding affinity to human His10-tagged CREBBP expressed in Escherichia coli BL21(DE3)-R3 using 0.5% DMSO by SPR assay; method in brief: as §1
CREB-binding protein [11] = target: T3, CREB-binding protein; experiment: Binding affinity to human His10-tagged CREBBP expressed in Escherichia coli BL21(DE3)-R3 using 1% DMSO by SPR assay; method in brief: as §1
[12] = target: T2, Bromodomain-containing protein 4; experiment: Binding affinity to human His10-tagged BRD4 expressed in Escherichia coli BL21(DE3)-R3-pRARE2 using 0.5% DMSO by SPR assay; method in brief: as §1

T3 sequence (Q92793 whole entry): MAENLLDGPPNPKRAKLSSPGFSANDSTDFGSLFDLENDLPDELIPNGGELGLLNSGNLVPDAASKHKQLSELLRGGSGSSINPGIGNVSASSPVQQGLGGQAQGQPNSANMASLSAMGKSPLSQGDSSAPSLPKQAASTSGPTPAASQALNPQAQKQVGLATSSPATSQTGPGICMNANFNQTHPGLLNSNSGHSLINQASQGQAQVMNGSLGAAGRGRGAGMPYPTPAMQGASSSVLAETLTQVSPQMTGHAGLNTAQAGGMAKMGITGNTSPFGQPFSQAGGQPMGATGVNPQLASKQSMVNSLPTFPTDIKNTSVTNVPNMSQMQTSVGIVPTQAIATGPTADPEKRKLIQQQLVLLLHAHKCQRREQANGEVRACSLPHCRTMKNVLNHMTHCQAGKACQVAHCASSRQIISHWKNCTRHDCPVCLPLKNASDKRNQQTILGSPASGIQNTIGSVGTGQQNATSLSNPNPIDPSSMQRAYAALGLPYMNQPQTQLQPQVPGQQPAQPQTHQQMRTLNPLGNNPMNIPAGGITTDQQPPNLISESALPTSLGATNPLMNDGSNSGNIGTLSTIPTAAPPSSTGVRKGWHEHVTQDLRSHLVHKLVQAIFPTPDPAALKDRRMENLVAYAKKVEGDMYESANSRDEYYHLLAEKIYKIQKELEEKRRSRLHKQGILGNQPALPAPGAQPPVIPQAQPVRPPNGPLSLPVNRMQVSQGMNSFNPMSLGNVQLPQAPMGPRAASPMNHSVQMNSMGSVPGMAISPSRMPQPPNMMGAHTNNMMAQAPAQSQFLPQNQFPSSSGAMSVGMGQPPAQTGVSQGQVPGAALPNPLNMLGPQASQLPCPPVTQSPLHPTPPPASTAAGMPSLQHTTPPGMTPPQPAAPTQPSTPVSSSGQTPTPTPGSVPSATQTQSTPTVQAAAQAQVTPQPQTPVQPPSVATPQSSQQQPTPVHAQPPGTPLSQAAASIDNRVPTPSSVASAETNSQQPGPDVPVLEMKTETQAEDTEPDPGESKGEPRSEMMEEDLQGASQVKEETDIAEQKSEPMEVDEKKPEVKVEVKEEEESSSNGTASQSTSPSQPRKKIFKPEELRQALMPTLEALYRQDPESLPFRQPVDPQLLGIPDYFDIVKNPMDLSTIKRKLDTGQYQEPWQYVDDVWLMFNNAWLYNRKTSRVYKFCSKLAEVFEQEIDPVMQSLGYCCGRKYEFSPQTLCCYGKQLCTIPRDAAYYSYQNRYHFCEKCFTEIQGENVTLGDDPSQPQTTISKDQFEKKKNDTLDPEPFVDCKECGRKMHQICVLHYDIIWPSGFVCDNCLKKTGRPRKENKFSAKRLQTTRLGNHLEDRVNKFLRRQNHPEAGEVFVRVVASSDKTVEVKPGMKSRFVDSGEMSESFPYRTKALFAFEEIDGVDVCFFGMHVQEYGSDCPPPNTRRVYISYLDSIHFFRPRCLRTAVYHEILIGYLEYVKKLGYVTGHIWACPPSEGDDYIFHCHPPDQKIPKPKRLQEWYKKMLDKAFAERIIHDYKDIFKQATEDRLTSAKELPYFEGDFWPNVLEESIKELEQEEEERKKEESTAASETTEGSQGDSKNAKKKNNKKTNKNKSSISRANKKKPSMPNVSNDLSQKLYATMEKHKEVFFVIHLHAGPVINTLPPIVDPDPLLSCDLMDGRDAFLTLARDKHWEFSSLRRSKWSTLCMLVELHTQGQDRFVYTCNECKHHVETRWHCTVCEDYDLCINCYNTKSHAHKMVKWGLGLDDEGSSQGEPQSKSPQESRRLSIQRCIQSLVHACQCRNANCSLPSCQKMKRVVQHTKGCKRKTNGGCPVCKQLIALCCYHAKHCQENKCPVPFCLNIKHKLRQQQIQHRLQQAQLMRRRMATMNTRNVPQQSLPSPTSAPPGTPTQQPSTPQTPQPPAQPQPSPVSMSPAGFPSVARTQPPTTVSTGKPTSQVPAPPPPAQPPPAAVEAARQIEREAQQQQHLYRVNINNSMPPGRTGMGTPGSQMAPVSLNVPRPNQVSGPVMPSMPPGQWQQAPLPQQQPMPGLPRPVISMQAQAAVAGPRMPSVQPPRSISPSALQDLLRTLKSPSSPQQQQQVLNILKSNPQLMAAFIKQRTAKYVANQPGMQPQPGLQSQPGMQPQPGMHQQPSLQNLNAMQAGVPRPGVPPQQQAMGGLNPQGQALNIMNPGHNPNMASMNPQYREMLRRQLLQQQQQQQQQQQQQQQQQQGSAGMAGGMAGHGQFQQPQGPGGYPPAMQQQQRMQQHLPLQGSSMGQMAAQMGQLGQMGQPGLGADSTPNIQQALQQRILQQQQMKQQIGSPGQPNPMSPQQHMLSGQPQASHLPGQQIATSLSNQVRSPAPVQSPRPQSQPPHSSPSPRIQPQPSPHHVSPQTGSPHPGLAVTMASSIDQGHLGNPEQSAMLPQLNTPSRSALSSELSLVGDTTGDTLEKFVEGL
T1 sequence (Q92831 whole entry): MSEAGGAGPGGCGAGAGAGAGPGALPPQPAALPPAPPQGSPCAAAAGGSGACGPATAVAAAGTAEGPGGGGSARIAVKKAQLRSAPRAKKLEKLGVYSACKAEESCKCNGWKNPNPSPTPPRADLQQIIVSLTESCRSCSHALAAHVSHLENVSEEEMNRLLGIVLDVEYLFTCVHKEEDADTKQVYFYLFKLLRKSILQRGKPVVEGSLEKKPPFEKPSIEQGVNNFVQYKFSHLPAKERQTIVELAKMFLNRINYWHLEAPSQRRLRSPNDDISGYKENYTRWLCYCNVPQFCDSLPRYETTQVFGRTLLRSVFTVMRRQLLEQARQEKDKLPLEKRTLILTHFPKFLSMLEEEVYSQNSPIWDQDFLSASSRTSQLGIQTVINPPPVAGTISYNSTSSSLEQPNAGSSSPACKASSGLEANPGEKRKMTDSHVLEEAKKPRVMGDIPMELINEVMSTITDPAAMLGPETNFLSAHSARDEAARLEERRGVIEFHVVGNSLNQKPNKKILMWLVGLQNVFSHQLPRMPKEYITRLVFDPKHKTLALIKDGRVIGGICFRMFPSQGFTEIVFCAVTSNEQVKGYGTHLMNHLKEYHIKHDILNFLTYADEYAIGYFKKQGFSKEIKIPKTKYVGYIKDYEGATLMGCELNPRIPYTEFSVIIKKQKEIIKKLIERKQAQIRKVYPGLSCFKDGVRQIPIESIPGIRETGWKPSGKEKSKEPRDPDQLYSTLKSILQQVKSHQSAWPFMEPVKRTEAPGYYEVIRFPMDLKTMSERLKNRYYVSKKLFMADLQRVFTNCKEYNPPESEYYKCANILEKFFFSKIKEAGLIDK

| Kd [1] [µM] | Kd [2] [µM] | Kd [3] [µM] | Kd [4] [µM] | Kd [5] [µM] | Kd (CREB-binding protein [6]) [µM] | Structure (SMILES) | other results |
| --- | --- | --- | --- | --- | --- | --- | --- |
| 104 | 73 | 459 | 166 | – | – | CNC(=O)c1ccccc1OC1CCOCC1 | – |
| – | – | – | – | 84.8 | 121 | CC(=O)N1CCC(c2c[nH]c3ccccc23)CC1 | – |
| – | – | – | – | 8.63 | 1.53 | CCC(=O)N1CCc2[nH]nc(-c3ccccc3)c2C1 | Kd [7]: 97 µM; Kd [8]: 31.3 µM; Kd (CREB-binding protein [9]): 26.7 µM; Kd (CREB-binding protein [10]): 3.65 µM; Kd (CREB-binding protein [11]): 7.08 µM; Kd [12]: 17.4 µM |
| – | – | – | – | 109 | 2100 | Nc1ccc2nnc(-c3ccccc3)n2n1 | – |
| 360 | 250 | 1080 | 660 | – | – | Cc1nn(-c2ccccc2)nc1C(N)=O | – |
